Source: ChEMBL document CHEMBL1124622, “Synthesis and antiviral activity of 3'-C-cyano-3'-deoxynucleosides” (J Med Chem, 1989)
Converted amounts (≈) assume the structure as drawn.

Columns and labels:
Coxsackievirus = test: (§1) Minimum inhibitory concentration against Coxsackie virus B4 in Vero cell cultures; type: functional
Method in brief: (§2)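 Confluent HeLa, Vero or primary rabbit kidney cell cultures in microtiter trays are inoculated with 100 CCID50 of virus. After 1 h adsorption, residual virus is removed and cells are incubated with varying compound concentrations. Cytopathogenicity is recorded once it is complete in untreated virus-infected controls. MIC is the concentration inhibiting virus-induced cytopathogenicity.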

[1] = (§3) Minimum cytotoxic concentration in HeLa cell cultures; type: cell-based; conditions: human, HeLa cells
[2] = tested on: Moloney murine sarcoma virus; test: In vitro effective dose against Moloney murine sarcoma virus induced transformation of C3H embryo fibroblast cells.; type: functional; conditions: read-out: ED50 (the source's name)
Method in brief: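 C3H mouse embryo cells are seeded at 20 000 cells/mL per well and grown 24 h. They are infected with 80 foci-forming units of Moloney MSV for 90 min, then given fresh medium with varying compound concentrations. Transformation is examined microscopically after 6-7 days. ED50 is the dose giving a 50% reduction in transformation.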

[3] = (§4) Minimum cytotoxic concentration in Vero cell cultures; type: cell-based; conditions: chlorocebus sabaeus, Vero cells
Semliki Forest virus = test: Minimum inhibitory concentration against forest virus in Vero cell cultures; type: functional; method in brief: as §2
Enterovirus C = test: (§5) Minimum inhibitory concentration against polio virus 1 in HeLa cell cultures; type: functional; method in brief: as §2
Sindbis virus = test: Minimum inhibitory concentration against Sindbis virus in Vero cell cultures; type: functional; method in brief: as §2
[4] = tested on: Vesicular stomatitis virus; test: (§6) Minimum inhibitory concentration against Vesicular stomatitis virus in HeLa cell cultures; type: functional; method in brief: as §2
[5] = tested on: Human immunodeficiency virus 1; test: Effective dose against HIV-1 induced cytopathogenicity in human MT-4 cell.; type: functional; conditions: Human immunodeficiency virus 1, MT4; read-out: ED50 (the source's name)
Method in brief: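 HIV (HTLV-III_B) is taken from the culture supernatant of a persistently infected HUT-78 line. Human MT-4 lymphocytes are infected and the assay scores inhibition of virus-induced cytopathogenicity. ED50 is the dose giving 50% protection of MT-4 cells against the viral cytopathic effect.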

Human respirovirus 3 = test: (§7) Minimum inhibitory concentration against parainfluenza 3 virus in Vero cell cultures; type: functional; method in brief: as §2
Coxsackievirus B4 [6] = test: (§8) Minimum inhibitory concentration against Coxsackie virus B4 in HeLa cell cultures; type: functional; conditions: Enterovirus B; method in brief: as §2
[7] = (§9) Minimum cytotoxic concentration in primary rabbit kidney cell cultures; type: cell-based, Oryctolagus cuniculus; conditions: primary rabbit kidney cells
Reovirus sp. = test: (§10) Minimum inhibitory concentration against reovirus in Vero cell cultures; type: functional; method in brief: as §2
Homo sapiens = species: Homo sapiens; test: Cytotoxic dose against uninfected human MT-4 cell; type: functional; conditions: MT4, read-out: CD50 (the source's name)
Method in brief: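 Cytotoxicity counterpart of the HIV assay: uninfected human MT-4 lymphocytes exposed to the compounds. CD50 is the dose that reduces viability of these uninfected cells by 50%.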

[8] = tested on: Vesicular stomatitis virus; test: Minimum inhibitory concentration against Vesicular stomatitis virus in primary rabbit kidney cell cultures; type: functional; method in brief: as §2
[9] = In vitro minimum cytotoxic concentration in C3H embryo fibroblast cells.; type: functional; conditions: Mus musculus
Method in brief: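 Minimal cytotoxic concentration in C3H mouse embryo cells, run in the same 48-well setup as the MSV transformation assay: the concentration producing microscopically visible alteration of cell morphology.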

Coxsackievirus B4 [10] = test: as §1; type: functional; conditions: Enterovirus B; method in brief: as §2
[11] = inimum cytotoxic concentration in Vero cell cultures; type: cell-based; conditions: chlorocebus sabaeus, Vero cells
Vaccinia virus = test: Minimum inhibitory concentration against Vaccinia virus in primary rabbit kidney cell cultures; type: functional; conditions: Orthopoxvirus vaccinia; method in brief: as §2
HeLa [12] = test: as §5; type: functional; conditions: Homo sapiens; method in brief: as §2
HeLa [13] = test: as §6; type: functional; conditions: Homo sapiens; method in brief: as §2
HeLa [14] = test: as §8; type: functional; conditions: Homo sapiens; method in brief: as §2
[15] = tested on: Mammalian orthoreovirus 1; test: as §10; type: functional; method in brief: as §2
Vero [16] = test: as §7; type: functional, Human respirovirus 3; conditions: Chlorocebus sabaeus; method in brief: as §2
Vero [17] = test: as §4; type: functional; conditions: Chlorocebus sabaeus
HeLa [18] = test: as §3; type: functional; conditions: Homo sapiens
Oryctolagus cuniculus = species: Oryctolagus cuniculus; test: as §9; type: functional

Structure (SMILES)	MCC [1]	EC50 [2]	MIC (Semliki Forest virus)	MIC (Sindbis virus)	EC50 [5]	MIC (Human respirovirus 3)	MCC [7]	CC50 (Homo sapiens)	MIC [8]	MCC [9]	MIC (Coxsackievirus B4 [10])	MIC (Vaccinia virus)	MIC (HeLa [12])	MIC (HeLa [13])	MIC (HeLa [14])	MIC [15]	further results
N#C[C@H]1[C@@H](O)[C@H](n2cnc3c(N)ncnc32)O[C@@H]1CO	> 200 µg/mL	8.5 µg/mL (≈ 30.8 µM)	20 µg/mL (≈ 72.4 µM)	10 µg/mL (≈ 36.2 µM)	> 1.6 µM	> 100 µg/mL	> 400 µg/mL	3.8 µM	> 400 µg/mL	> 40 µg/mL							MIC (Coxsackievirus): > 100 µg/mL; MCC [3]: 100 µg/mL; MIC (Enterovirus C): > 100 µg/mL; MIC [4]: > 100 µg/mL; MIC (Coxsackievirus B4 [6]): 200 µg/mL (≈ 724 µM); MIC (Reovirus sp.): > 40 µg/mL
CC(C)(C)[Si](C)(C)OC[C@H]1O[C@@H](n2cnc3c(N)ncnc32)[C@H](O[Si](C)(C)C(C)(C)C)[C@H]1C#N	> 100 µg/mL	16 µg/mL (≈ 31.7 µM)	> 40 µg/mL	20 µg/mL (≈ 39.6 µM)	> 16 µM	> 10 µg/mL	> 100 µg/mL	25 µM	> 40 µg/mL	80 µg/mL	20 µg/mL (≈ 39.6 µM)	> 40 µg/mL	> 40 µg/mL	> 40 µg/mL	> 40 µg/mL	> 10 µg/mL	MCC [11]: > 40 µg/mL
Nc1ncnc2c1ncn2C[C@H](O)CO [(S)-DHPA]			> 400 µg/mL	> 400 µg/mL					20 µg/mL (≈ 95.6 µM)		100 µg/mL (≈ 478 µM)	20 µg/mL (≈ 95.6 µM)	> 400 µg/mL	> 400 µg/mL	2 µg/mL (≈ 9.56 µM)	7 µg/mL (≈ 33.5 µM)	MIC (Vero [16]): 150 µg/mL (≈ 717 µM); MCC (Vero [17]): 400 µg/mL; MCC (HeLa [18]): > 400 µg/mL; MCC (Oryctolagus cuniculus): ≥ 400 µg/mL
